Experimental data: ChEMBL document CHEMBL3868627, “Radical scavenging and antibacterial activity of caffemides against gram positive, gram negative and clinical drug resistance bacteria” (Bioorg Med Chem Lett, 2016)

Columns and labels:
Format in all cases: functional
[1] = test system: Mycolicibacterium smegmatis; assay: Antibacterial activity against Mycobacterium smegmatis MC2 155 ATCC 700084 measured after 72 hrs by serial dilution method
Staphylococcus aureus [2] = assay: Antibacterial activity against Staphylococcus aureus ATCC 25923 measured after 24 hrs by serial dilution method
Staphylococcus aureus [3] = assay: Antibacterial activity against methicillin-resistant Staphylococcus aureus ATCC 43300 measured after 24 hrs by serial dilution method
[4] = test system: Mycolicibacterium smegmatis; assay: Bactericidal activity against Mycobacterium smegmatis MC2 155 ATCC 700084 at >200 ug/ml measured after 6 and 24 hrs by serial dilution method relative to control
Summary of the method: (§1)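 Bacteria were exposed to test compound over a range of µg/ml concentrations. Viable bacteria were counted by colony forming unit (CFU) assay at set time points (6 h and 24 h for M. smegmatis and S. aureus strains), and untreated bacteria served as the control. Percentage of population killed was calculated relative to the untreated control. Values are means ± S.D of three independent trials.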

Pseudomonas aeruginosa [5] = assay: Bactericidal activity against Pseudomonas aeruginosa PAO1 ATCC 15692 at >300 ug/ml measured after 1 and 3 hrs by serial dilution method relative to control
Staphylococcus aureus [6] = assay: Bactericidal activity against methicillin-resistant Staphylococcus aureus ATCC 43300 at 50 ug/ml measured after 6 hrs by serial dilution method relative to control; summary of the method: as §1
Staphylococcus aureus [7] = assay: Bactericidal activity against methicillin-resistant Staphylococcus aureus ATCC 43300 at 50 ug/ml measured after 24 hrs by serial dilution method relative to control; summary of the method: as §1
Staphylococcus aureus [8] = assay: Bactericidal activity against methicillin-resistant Staphylococcus aureus ATCC 43300 at >100 ug/ml measured after 6 and 24 hrs by serial dilution method relative to control; summary of the method: as §1
[9] = test system: Mycolicibacterium smegmatis; assay: Antibacterial activity against Mycobacterium smegmatis MC2 155 ATCC 700084 assessed as colony forming units at 1 ug/ml measured after 6 hrs by serial dilution method (reference value: 70 +/- 1.73 10^3CFU); summary of the method: as §1
[10] = test system: Mycolicibacterium smegmatis; assay: Antibacterial activity against Mycobacterium smegmatis MC2 155 ATCC 700084 assessed as colony forming units at 50 ug/ml measured after 6 hrs by serial dilution method (reference value: 70 +/- 1.73 10^3CFU); summary of the method: as §1
[11] = test system: Mycolicibacterium smegmatis; assay: Antibacterial activity against Mycobacterium smegmatis MC2 155 ATCC 700084 assessed as colony forming units at 100 ug/ml measured after 6 hrs by serial dilution method (reference value: 70 +/- 1.73 10^3CFU); summary of the method: as §1
[12] = test system: Mycolicibacterium smegmatis; assay: Antibacterial activity against Mycobacterium smegmatis MC2 155 ATCC 700084 assessed as colony forming units at 300 ug/ml measured after 6 hrs by serial dilution method (reference value: 70 +/- 1.73 10^3CFU); summary of the method: as §1
[13] = test system: Mycolicibacterium smegmatis; assay: Antibacterial activity against Mycobacterium smegmatis MC2 155 ATCC 700084 assessed as colony forming units at 50 ug/ml measured after 24 hrs by serial dilution method (reference value: 84 +/- 4.35 10^3CFU); summary of the method: as §1
[14] = test system: Mycolicibacterium smegmatis; assay: Antibacterial activity against Mycobacterium smegmatis MC2 155 ATCC 700084 assessed as colony forming units at 200 ug/ml measured after 24 hrs by serial dilution method (reference value: 84 +/- 4.35 10^3CFU); summary of the method: as §1
[15] = test system: Mycolicibacterium smegmatis; assay: Antibacterial activity against Mycobacterium smegmatis MC2 155 ATCC 700084 assessed as colony forming units at 300 ug/ml measured after 24 hrs by serial dilution method (reference value: 84 +/- 4.35 10^3CFU); summary of the method: as §1
[16] = test system: Mycolicibacterium smegmatis; assay: Antibacterial activity against Mycobacterium smegmatis MC2 155 ATCC 700084 assessed as colony forming units at 500 ug/ml measured after 24 hrs by serial dilution method (reference value: 84 +/- 4.35 10^3CFU); summary of the method: as §1
Pseudomonas aeruginosa [17] = assay: Antibacterial activity against Pseudomonas aeruginosa PAO1 ATCC 15692 assessed as colony forming units at 10 ug/ml measured after 1 hr by serial dilution method (reference value: 85.33 +/- 4.04 10^8CFU)
Pseudomonas aeruginosa [18] = assay: Antibacterial activity against Pseudomonas aeruginosa PAO1 ATCC 15692 assessed as colony forming units at 50 ug/ml measured after 1 hr by serial dilution method (reference value: 85.33 +/- 4.04 10^8CFU)
Pseudomonas aeruginosa [19] = assay: Antibacterial activity against Pseudomonas aeruginosa PAO1 ATCC 15692 assessed as colony forming units at 500 ug/ml measured after 1 hr by serial dilution method (reference value: 85.33 +/- 4.04 10^8CFU)
Pseudomonas aeruginosa [20] = assay: Antibacterial activity against Pseudomonas aeruginosa PAO1 ATCC 15692 assessed as colony forming units at 500 ug/ml measured after 3 hr by serial dilution method (reference value: 141.66 +/- 7.5 10^8CFU)
Staphylococcus aureus [21] = assay: Antibacterial activity against Staphylococcus aureus ATCC 25923 assessed as colony forming units at 1 ug/ml measured after 6 hrs by serial dilution method (reference value: 65.66 +/- 3.51 10^6CFU)
Staphylococcus aureus [22] = assay: Antibacterial activity against Staphylococcus aureus ATCC 25923 assessed as colony forming units at 10 ug/ml measured after 6 hrs by serial dilution method (reference value: 65.66 +/- 3.51 10^6CFU)
Staphylococcus aureus [23] = assay: Antibacterial activity against Staphylococcus aureus ATCC 25923 assessed as colony forming units at 200 ug/ml measured after 6 hrs by serial dilution method (reference value: 65.66 +/- 3.51 10^6CFU)
Staphylococcus aureus [24] = assay: Antibacterial activity against Staphylococcus aureus ATCC 25923 assessed as colony forming units at 300 ug/ml measured after 6 hrs by serial dilution method (reference value: 65.66 +/- 3.51 10^6CFU); summary of the method: as §1
Staphylococcus aureus [25] = assay: Antibacterial activity against Staphylococcus aureus ATCC 25923 assessed as colony forming units at 500 ug/ml measured after 6 hrs by serial dilution method (reference value: 65.66 +/- 3.51 10^6CFU); summary of the method: as §1
Staphylococcus aureus [26] = assay: Antibacterial activity against Staphylococcus aureus ATCC 25923 assessed as colony forming units at 10 ug/ml measured after 24 hrs by serial dilution method (reference value: 77.66 +/- 5.13 10^6CFU)
Staphylococcus aureus [27] = assay: Antibacterial activity against Staphylococcus aureus ATCC 25923 assessed as colony forming units at 50 ug/ml measured after 24 hrs by serial dilution method (reference value: 77.66 +/- 5.13 10^6CFU)
Staphylococcus aureus [28] = assay: Antibacterial activity against Staphylococcus aureus ATCC 25923 assessed as colony forming units at 300 ug/ml measured after 24 hrs by serial dilution method (reference value: 77.66 +/- 5.13 10^6CFU)
Staphylococcus aureus [29] = assay: Antibacterial activity against methicillin-resistant Staphylococcus aureus ATCC 43300 assessed as colony forming units at 1 ug/ml measured after 24 hrs by serial dilution method (reference value: 74 +/- 2 10^6CFU); summary of the method: as §1
Staphylococcus aureus [30] = assay: Antibacterial activity against methicillin-resistant Staphylococcus aureus ATCC 43300 assessed as colony forming units at 100 ug/ml measured after 24 hrs by serial dilution method (reference value: 74 +/- 2 10^6CFU); summary of the method: as §1

| Compound | Activity [1] | Activity (Staphylococcus aureus [2]) | Activity (Staphylococcus aureus [3]) | Activity [4] [%] | Activity (Pseudomonas aeruginosa [5]) [%] | Activity (Staphylococcus aureus [6]) [%] | Activity (Staphylococcus aureus [7]) [%] | Activity (Staphylococcus aureus [8]) [%] | Activity [9] [×10³ CFU] | Activity [10] [×10³ CFU] | Activity [11] [×10³ CFU] | Activity [12] [×10³ CFU] | Activity [13] [×10³ CFU] | Activity [14] [×10³ CFU] | Activity [15] [×10³ CFU] | Activity [16] [×10³ CFU] | Activity (Pseudomonas aeruginosa [17]) [×10⁸ CFU] | Activity (Pseudomonas aeruginosa [18]) [×10⁸ CFU] | Activity (Pseudomonas aeruginosa [19]) [×10⁸ CFU] | Activity (Pseudomonas aeruginosa [20]) [×10⁸ CFU] | further results |
| --- | --- | --- | --- | --- | --- | --- | --- | --- | --- | --- | --- | --- | --- | --- | --- | --- | --- | --- | --- | --- | --- |
| O=C(/C=C/c1ccc(O)c(O)c1)Nc1ccccc1Nc1ccccc1 | Dose-dependent effect | Dose-dependent effect | Dose-dependent effect | 100 | 100 | 52.8 | 61.2 | 100 | 52.33 | 33.66 | 24.66 | 0 | 18.33 | 0 | 0 | 0 | 50.33 | 35 | 0 | 0 | Activity (Staphylococcus aureus [21]): 42 ×10⁶ CFU; Activity (Staphylococcus aureus [22]): 40 ×10⁶ CFU; Activity (Staphylococcus aureus [23]): 0 ×10⁶ CFU; Activity (Staphylococcus aureus [24]): 0 ×10⁶ CFU; Activity (Staphylococcus aureus [25]): 0 ×10⁶ CFU; Activity (Staphylococcus aureus [26]): 40 ×10⁶ CFU; Activity (Staphylococcus aureus [27]): 24.66 ×10⁶ CFU; Activity (Staphylococcus aureus [28]): 0 ×10⁶ CFU; Activity (Staphylococcus aureus [29]): 60 ×10⁶ CFU; Activity (Staphylococcus aureus [30]): 11.33 ×10⁶ CFU |
| Cc1ccc(O)c(NC(=O)/C=C/c2ccc(O)c(O)c2)c1 | Dose-dependent effect | Dose-dependent effect | Dose-dependent effect | 100 | 100 | 57.5 | 64.8 | 100 | 65.66 | 25.33 | 14.33 | 0 | 45.66 | 15 | 0 | 0 | 59.33 | 43 | 0 | 0 | Activity (Staphylococcus aureus [21]): 26.33 ×10⁶ CFU; Activity (Staphylococcus aureus [22]): 25.66 ×10⁶ CFU; Activity (Staphylococcus aureus [23]): 4.66 ×10⁶ CFU; Activity (Staphylococcus aureus [24]): 0 ×10⁶ CFU; Activity (Staphylococcus aureus [25]): 0 ×10⁶ CFU; Activity (Staphylococcus aureus [26]): 63 ×10⁶ CFU; Activity (Staphylococcus aureus [27]): 8 ×10⁶ CFU; Activity (Staphylococcus aureus [28]): 0 ×10⁶ CFU; Activity (Staphylococcus aureus [29]): 54.33 ×10⁶ CFU; Activity (Staphylococcus aureus [30]): 15.66 ×10⁶ CFU |
